Data reported in ChEMBL document CHEMBL1122609, “N-allyl analogues of phencyclidine: chemical synthesis and pharmacological properties” (J Med Chem, 1984).

Experiments:
[1] = species on record: Mus musculus; experiment: Acute toxicity relative to PCP was reported.; assay type: organism-based; conditions: in vivo
[2] = test system: Mus musculus; experiment: Percent failing the test was reported at dose 13.2 umol/kg (experiment 1); assay type: functional
[3] = test system: Mus musculus; experiment: Percent failing the test was reported at dose 9.60 umol/kg (experiment 2); assay type: functional
[4] = species on record: Mus musculus; experiment: Effective dose for the degree of motor incoordination in untrained mice; assay type: functional
Method in brief: (§1)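 Male HAP ICR Swiss mice, 25-30 g, pre-screened for passing. Dosing ip in 0.9% NaCl as a solution or fine suspension, 0.01 mL/g, 4-6 doses, six mice per dose, repeated on 2-4 more days. Platform rotated 180° at 5-120 min. Falling, or failing to climb within 60 s, scored.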

[5] = species on record: Mus musculus; experiment: Relative potency was determined using mouse platform test of Coughenour et al.; assay type: functional; method in brief: as §1
[6] = test system: Mus musculus; experiment: Lethal dose (LD50) determined by the Litchfield and Wilcoxon method was reported; assay type: functional
Method in brief: (§2)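 Male HAP ICR Swiss mice, 25-35 g, in groups of six, given ip doses. Deaths counted at 24 h after injection. LD50 estimated by Litchfield–Wilcoxon probit analysis, as for ED50.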

[7] = biological target: Muscarinic acetylcholine receptor; experiment: Dissociation constant towards Muscarinic acetylcholine receptor was determined by using [3H]4NMPB as radioligand; assay type: protein assay
Method in brief: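 Competition binding with [3H]-4NMPB in the S1 supernatant of mouse-brain homogenate, with and without test compound at various concentrations. Nonspecific binding determined and subtracted. KD calculated from the difference in binding.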

[8] = Ratio of failed to the tested was reported at dose 16.0 umol/kg (experiment 1); out of 6; assay type: functional
[9] = Ratio of failed to the tested was reported at dose 19.0 umol/kg (experiment 2); out of 6; assay type: functional
[10] = Ratio of half life (protection) to the control was reported at a concentration 0 M; assay type: ADME
Method in brief: (§3)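 Horse-serum BChE (3 units/mg), Ellman method: 0.025 unit with acetylthiocholine 1.87 × 10^-3 M in 0.1 M phosphate buffer pH 7.4 at 25 °C, absorbance at 412 nm followed over time. Enzyme preincubated 3 min with test compound. DFP 2.5 × 10^-8 M then added. Aliquots assayed for residual activity at various times. Pseudo-first-order constant used to obtain k2 = ln(A0/At)/([I]t).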

[11] = Ratio of half life (protection) to the control was reported at a concentration 4*10e-5 M; assay type: ADME; method in brief: as §3
[12] = Ratio of half life (protection) to the control was reported at a concentration 4*10e-6 M; assay type: ADME; method in brief: as §3
[13] = Ratio of half life (protection) to the control was reported at a concentration 8*10e-6 M; assay type: ADME; method in brief: as §3
[14] = Ratio of failed to the tested was reported at dose 26.0 umol/kg (experiment 1); out of 6; assay type: functional
Method in brief: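 Male HAP ICR Swiss mice (20-30 g), six per group, pre-screened on the platform test. An N-allyl analogue in 0.9% NaCl was given ip, and PCP ip followed 5 min later. The platform was rotated 180° within 10 s, and mice were scored over 60 s for falling off or reaching the top. Testing was at 5-120 min post-injection. The read-out was the number failing out of the number tested.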

[15] = Ratio of failed to the tested was reported at dose 29.0 umol/kg (experiment 2); out of 6; assay type: functional
[16] = Ratio of half life (protection) to the control was reported at a concentration 4*10e-7 M; assay type: ADME; method in brief: as §3
[17] = Ratio of half life (protection) to the control was reported at a concentration 9*10e-7 M; assay type: ADME; method in brief: as §3
[18] = Ratio of failed to the tested was reported at dose 12.4 umol/kg (experiment 1); out of 12; assay type: functional
[19] = Ratio of failed to the tested was reported at dose 15.2 umol/kg (experiment 2); out of 12; assay type: functional
[20] = species on record: Mus musculus; experiment: Compound was evaluated for acute toxicity relative to PCP; assay type: organism-based; conditions: in vivo
[21] = test system: Mus musculus; experiment: Percent failing the test was reported at dose 9.60 umol/kg (experiment 1); assay type: functional
[22] = Ratio of failed to the tested was reported at dose 13.2 umol/kg (experiment 1); out of 6; assay type: functional
Method in brief: (§4)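 Male HAP ICR Swiss mice (20-30 g) pre-screened on the mouse platform test. PCP was given ip in 0.9% NaCl (0.01 mL/g). The platform was rotated 180° within 10 s, and mice were scored over 60 s for falling off, failing to reach the top, or reaching the top. Testing was at 5-120 min post-injection. The read-out was the number failing out of the number tested.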

[23] = Ratio of failed to the tested was reported at dose 9.60 umol/kg (experiment 2); out of 6; assay type: functional
[24] = Ratio of half life (protection) to the control was reported at a concentration 2*10e-6M; assay type: ADME
Method in brief: (§5)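 Horse serum BChE (0.5 unit/mL) was incubated 3 min with the compound, then DFP was added at 2.5 × 10^-8 M, 25 °C. Residual activity was measured in aliquots over time by the Ellman method: acetylthiocholine 1.87 × 10^-3 M, 0.1 M phosphate pH 7.4, absorbance at 412 nm. Inactivation was fitted as pseudo-first-order.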

[25] = Ratio of half life (protection) to the control was reported at a concentration 3*10e-6 M; assay type: ADME; method in brief: as §5
[26] = species on record: Mus musculus; experiment: Compound was evaluated for acute toxicity relative to compound PCP; assay type: organism-based; conditions: in vivo
[27] = test system: Mus musculus; experiment: Compound was evaluated for lethal dose (LD50) by the Litchfield and Wilcoxon method; assay type: functional; method in brief: as §2
[28] = Ratio of failed to the tested was reported at dose 9.60 umol/kg (experiment 2); out of 24; assay type: functional; method in brief: as §4

Row | Structure (SMILES) | Acute toxicity [1] | Activity [2] | Activity [3] | ED50 [4] | Relative potency [5] | LD50 [6] | Kd [7] | Ratio [10] | Ratio [12] | Ratio [13] | Ratio [16] | Ratio [22] | other results
1 | C=CCN(C)C1(c2ccccc2)CCCCC1 | 0.5 | 100% | 100% | 27.2 µmol/kg | 0.41 | 516 µmol/kg | 15 µM | 1 | 2.15 | 2.21 | – | – | Ratio [8]: 6; Ratio [9]: 6; Ratio [11]: 7.76
2 | C=CCN(CC=C)C1(c2ccccc2)CCCCC1 | – | 100% | 100% | 35.6 µmol/kg | 0.27 | – | 25 µM | 1 | 5.89 | – | 1.18 | – | Ratio [14]: 6; Ratio [15]: 6; Ratio [17]: 2.12
3 | C=CCN(CC)C1(c2ccccc2)CCCCC1 | 0.59 | 83% | 83% | 22.6 µmol/kg | 0.42 | 441 µmol/kg | 14 µM | 1 | 5.11 | 1.71 | 1.33 | – | Ratio [18]: 10; Ratio [19]: 10
4 | C=CCNC1(c2ccccc2)CCCCC1 | – | 100% | – | 20.4 µmol/kg | 0.55 | 344 µmol/kg | 70 µM | 1 | 2.61 | 2.35 | – | 6 | Acute toxicity [20]: 0.75; Activity [21]: 83%; Ratio [23]: 5; Ratio [24]: 1.22; Ratio [25]: 1.71
5 | CCNC1(c2ccccc2)CCCCC1 [ETICYCLIDINE] | – | – | – | – | – | – | – | 1 | 2.6 | 2.52 | 0.95 | – | –
6 | c1ccc(C2(N3CCCCC3)CCCCC2)cc1 [PHENCYCLIDINE] | – | 33.3% | 45.8% | 9.6 µmol/kg | 1 | – | 9.1 µM | 1 | 4.48 | 1.73 | 1.26 | 2 | Acute toxicity [26]: 1; LD50 [27]: 258 µmol/kg; Ratio [28]: 11
